# RGS4 act: RGS4 potentiation or activation; hit rate 0.92% among 310,000; AID 463111; B-score at 10 µM; HEK293 M3R/inducible RGS4, carbachol calcium flux Fluo4; stronger effect = lower value;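 active = B-score of the integrated calcium signal more than 4 SD below the library mean, with starting fluorescence not abnormally high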;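 also: negative B-score means reduced calcium response which marks RGS4 activation or potentiation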
#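 Material: M3R-expressing HEK293 line, RGS4 induced by doxycycline | Schedule: Overnight RGS4 induction, 30 min dye load 37 °C, 20 min compound RT | Measured by: Fluo4 fluorescence kinetic imaging of calcium | Read-out: Integrated calcium ratio converted to B score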
# MrgX1 agonist: agonists of human MrgX1 receptor | MrgX1-HEK293 cells, Fluo-4 calcium fluorescence, agonist mode; stronger effect = higher value | B-score at 10 µM | hit rate 0.44% among 310,000 | Q96LB2;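 active = calcium response B-score plate-corrected fluorescence ratio at least 3 library SD, with starting fluorescence B-score inside 5 SD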
# Target sequence (Q96LB2 whole entry, looked up): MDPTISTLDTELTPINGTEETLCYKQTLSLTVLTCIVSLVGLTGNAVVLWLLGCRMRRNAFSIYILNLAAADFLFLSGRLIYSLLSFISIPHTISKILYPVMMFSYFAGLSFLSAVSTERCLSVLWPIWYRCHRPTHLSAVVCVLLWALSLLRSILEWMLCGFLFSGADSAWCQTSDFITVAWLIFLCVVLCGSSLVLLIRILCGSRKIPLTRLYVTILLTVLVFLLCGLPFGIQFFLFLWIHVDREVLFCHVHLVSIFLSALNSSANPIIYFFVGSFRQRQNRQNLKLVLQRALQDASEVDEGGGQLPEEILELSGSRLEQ
#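 times = overnight plating, then 30 min 37 °C plus 30 min room-temperature dye loading | assay system = stable human MrgX1 HEK293 cell line | input = fifteen thousand cells per well | signal = kinetic calcium dye fluorescence, Fluo-4 NW | dosing = compound delivered in addition one of three | read-out = B-scored fluorescence response ratio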
# RGS4 block: human RGS4 inhibition. P49798. B-score at 10 µM. hit rate 0.45% among 310,000. HEK293 M3R/RGS4 inducible, Fluo-4 calcium flux; stronger effect = higher value; triggered by carbachol at its EC20;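 active = B-score, a plate-corrected calcium signal, over three deviations above library mean, with baseline fluorescence within five deviations of library mean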;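 also: RGS4 expression induced by doxycycline in cells with stable M3 receptor; B-score is computed from the integrated fluorescence ratio over baseline after carbachol; higher B-score means a larger calcium signal and so more RGS4 inhibition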
# Target sequence (P49798 whole entry, looked up): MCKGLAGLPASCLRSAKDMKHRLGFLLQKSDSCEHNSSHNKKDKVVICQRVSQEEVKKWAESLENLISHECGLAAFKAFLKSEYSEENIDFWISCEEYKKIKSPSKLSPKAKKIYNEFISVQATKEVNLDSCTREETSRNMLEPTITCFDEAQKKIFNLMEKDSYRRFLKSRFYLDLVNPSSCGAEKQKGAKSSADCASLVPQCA
# MrgX1 antagonist: human MrgX1 receptor antagonism, primary screen; Q96LB2; MRGX1-HEK293 calcium flux, Fluo-4, BAM8-22 antagonism; stronger effect = lower value; B-score at 10 µM; hit rate 1.3% among 310,000;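 active = calcium-response B-score plate-corrected more than 3 library SD below zero, starting fluorescence within 5 deviations, no agonist response on first addition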;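 also: peak minus trough fluorescence over baseline after final BAM8-22 challenge near maximal dose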
# MrgX1 allo act: human MrgX1 positive allosteric modulation, primary screen; Q96LB2; MrgX1-HEK293, Fluo-4 calcium flux, FDSS; stronger effect = higher value; B-score at 10 µM; hit rate 0.63% among 310,000;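 active = plate-corrected calcium response at least 3 library SD above typical, normal starting fluorescence, not activating the receptor alone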;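 also: compound read alongside a low EC10 to EC30 dose of BAM8-22 agonist; peak minus trough fluorescence over baseline measured at the second addition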
# MrgX1 PAM conf: human MrgX1 positive allosteric modulation, re-confirmation; shares compounds with MrgX1 allo act; hit rate 13% among 1,200; MrgX1-HEK293, Fluo-4 calcium fluorescence, FDSS; activation (ratio percentage), % at 10 µM;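 active = ratio at least 3 SD above the weak peptide control, stable starting fluorescence, no direct agonism earlier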;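 also: compound followed by low BAM8-22 agonist challenge near EC20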
# MrgX1 ant reconf: reconfirmed antagonist of human MrgX1 receptor signaling; shares compounds with MrgX1 antagonist; MrgX1-HEK293, BAM8-22 calcium flux, Fluo-4; stronger effect = lower value; remaining BAM8-22 calcium response % of control (stronger effect = lower value), % at 10 µM; hit rate 19% among 2,300; AID 602420;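 active = remaining agonist calcium response no higher than 100% minus 3 SD of agonist-only control wells, with starting fluorescence near control levels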;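 also: agonist BAM8-22 given at a near maximal EC90 to ECmax level; peak minus minimum fluorescence divided by baseline after agonist addition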
# HEK293 Ca flux: activity in parental HEK293 cells lacking MrgX1; shares compounds with MrgX1 antagonist; Fluo-4 calcium fluorescence, FDSS; fluorescence ratio F(max-min)/F0 at 10 µM; hit rate 2% among 4,000; AID 624111;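 active = duplicate-averaged calcium fluorescence ratio at least three times the standard deviation of buffer wells, a nonspecific response in parental cells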
# HEK293 Ca counter: MrgX1 allosteric activator counter-screen hit in parental HEK293 cells; shares compounds with MrgX1 antagonist; parental HEK293 calcium flux, Fluo-4 fluorescence ratio; stronger effect = higher value; fluorescence ratio F(max-min)/F0 at 10 µM; hit rate 0.4% among 4,000;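 active = calcium fluorescence ratio, averaged over duplicates, at least 3 SD of the buffer-well ratio, meaning a nonspecific response in receptor-free cells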;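 also: untransfected parental HEK293 lacking MrgX1 used as counterscreen for MrgX1 allosteric activators; fluorescence change taken during the second addition on a kinetic imager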
# HEK293 Ca cntr2: counter-screen for MrgX1 activators: effect in parental HEK293 cells | shares compounds with MrgX1 antagonist | Fluo-4 calcium fluorescence (FDSS); stronger effect = higher value | fluorescence ratio F(max-min)/F0 at 10 µM | hit rate 8.7% among 4,000 | AID 624115;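 active = calcium fluorescence ratio at least three times the spread of buffer wells, meaning a non-specific response in parental cells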
# Numbers without * were called inactive; i = inactive; . = no result shown. Sampled rows, rich in hits. Any-hit rate of the full collection: about 3.5%.
SMILES,RGS4 act,MrgX1 agonist,RGS4 block,MrgX1 antagonist,MrgX1 allo act,MrgX1 PAM conf,HEK293 Ca flux,HEK293 Ca counter,HEK293 Ca cntr2,others
CC1(C)CC2CC(C)(CN2CC(O)c2ccccc2)C1 (configuration not stated),i,i,i,i,i,.,.,.,.,
O=C(Nc1ccc(C(=O)NC2CCCCC2)cc1)c1cccnc1,i,i,i,i,10*,i,i,i,i,
O=C(Nc1ccc2c(c1)OCCO2)c1cc(-c2ccccn2)nc2ccc(Br)cc12,i,i,i,i,i,.,.,.,.,
O=C(COC(=O)c1ccc(S(=O)(=O)NCc2ccco2)cc1)Nc1ccc(Cl)cn1,i,i,i,i,8.1*,i,i,i,i,
Oc1ccccc1-c1cc(-c2ccc3c(c2)OCCO3)n[nH]1,i,i,i,i,6.9*,i,i,i,i,
O=C(Nc1nc(-c2cccs2)cs1)c1ccc(Cl)cc1,i,i,i,i,i,.,.,.,.,
CC(=O)Nc1ccc(N/C(N)=N/c2nc(C)cc(C)n2)cc1,i,i,i,i,i,.,.,.,.,
O=C(c1cc(COc2c(F)cccc2F)on1)N1CCC(c2ccccc2Cl)C1 (configuration not stated),i,i,i,i,i,.,.,.,.,
COc1ccc(C(O)c2nccc3cc(OC)c(OC)cc23)cc1OC (configuration not stated),i,i,i,i,9.5*,i,i,i,i,
CC(=O)c1sc(NS(=O)(=O)c2ccc(C)cc2)nc1-c1ccccc1,i,i,i,i,16*,i,i,i,i,
CCOC(=O)c1cnc(SC)nc1Oc1cccc(NS(=O)(=O)c2ccccc2)c1,i,i,i,i,i,.,.,.,.,
Cc1nc2nc(NC(=O)c3ccco3)[nH]n2c(=O)c1C,i,i,i,i,i,.,.,.,.,
Cc1ccc(Nc2cc(-n3cccn3)ncn2)c(C)c1,i,i,i,i,14*,i,i,i,i,
CC1CN(c2nc3ccccc3cc2-c2ccccc2)CC(C)O1 (configuration not stated),i,i,i,i,17*,i,i,i,i,
CCc1nc2ccccc2c(C(=O)NCc2ccccc2)c1C,i,i,i,i,7*,i,i,i,i,
Nc1ccc(O)c(-c2nc3ccccc3s2)c1,i,i,i,i,i,.,.,.,.,
O=[N+]([O-])c1cc([N+](=O)[O-])c(Oc2cc(F)ccc2F)cc1NN1CCCCC1,i,i,i,i,i,.,.,.,.,
Cc1nn(-c2ccc(Cl)cc2)c2[nH]c(=O)c(CNCc3ccc4c(c3)OCO4)cc12,i,i,i,i,i,.,.,.,.,
CSc1nsc2nc(=O)c(/C=C3\C=Nc4ccccc43)c(N)n12,i,i,i,i,57*,15%*,i,i,i,
Cc1csc(NC(=O)C2=NN(c3ccccc3)C(=O)CC2)n1,i,i,i,i,i,.,.,.,.,
O=C(CCn1c(=S)oc2ccccc21)NC1CCCCCC1,i,i,i,i,7*,i,i,i,i,
Nc1ncnc2c1ncn2[C@@H]1O[C@H](CO)[C@@H](O)[C@@H]1O,i,i,i,i,i,.,.,.,.,
